For 15 compounds, MIC90, CC50 and Ratio results are on record in ChEMBL document CHEMBL4118076, “Azide-alkyne cycloaddition towards 1H-1,2,3-triazole-tethered gatifloxacin and isatin conjugates: Design, synthesis and in vitro anti-mycobacterial evaluation” (Eur J Med Chem, 2017).

Values after ≈ are worked out from the molar mass of the structure shown.

In series [1] the test system is Mycobacterium tuberculosis. The series can be described thus: Antimycobacterial activity against Mycobacterium tuberculosis H37Rv after 3 to 7 days by rapid direct susceptibility test. It is filed as functional. The essentials:
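Two-fold DMSO dilutions, 0.0125 to 200 μg/mL for H37Rv and 0.062 to 128 μg/mL for the MDR strain (resistant to INH, RIF and ethambutol), mixed with suspension containing 4×10^-3 mg cells. Sealed plates incubated at 37 °C in a wet box. Growth was read visually under high magnification at 3 days and again 7 days later. MIC is the lowest concentration giving complete growth inhibition.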

Series [2] in a line: Cytotoxicity against African green monkey Vero cells assessed as reduction in cell viability after 72 hrs by MTT assay. It is filed as cell-based. As to conditions: chlorocebus sabaeus. The gist of the method:
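VERO cells kept in MEM with Earle's salts + 10% FBS, 37 °C, 5% CO2; seeded 1×10^4 cells/well, recovered 24 h, then medium swapped for assay medium with compound (DMSO-dissolved, 1000 to 4 μg/mL) or drug-free. Viability by MTT after 72 h exposure; CC50 calculated by Bliss analysis.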
A general note: Tetrazolium assays rely on reduction of a dye to a coloured formazan, in cell work by metabolically active cells.

Series [3] concerns Mycobacterium tuberculosis. The series can be described thus: Potency index, ratio of gatifloxacin MIC90 to compound MIC90 for Mycobacterium tuberculosis H37Rv. Format: functional.
Series [4] deals with Mycobacterium tuberculosis. The series can be described thus: Potency index, ratio of rifampicin MIC90 to compound MIC90 for Mycobacterium tuberculosis H37Rv. Format: functional.

Usually MIC90 stands for the lowest concentration that inhibits either 90% of growth or 90% of the strains tested, depending on the study. In series [1], `COc1c(N2CCNC(C)C2)c(F)cc2c(=O)c(C(=O)O)cn(C3CC3)c12` (centres undefined) [GATIFLOXACIN] showed an MIC90 of 0.78 µg/mL (≈ 2.08 µM).
Usually CC50 stands for the concentration that lowers cell viability or growth by half. In turn, `COc1c(N2CCN(Cc3cn(CCN4C(=O)/C(=N\O)c5cc(Cl)ccc54)nn3)C(C)C2)c(F)cc2c(=O)c(C(=O)O)cn(C3CC3)c12` (centres undefined) returned an MIC90 in series [1] of 0.78 µg/mL (≈ 1.15 µM). Moreover, in series [2], the CC50 at 72 h amounted to 31.2 µg/mL (≈ 45.9 µM).
Consider `CO/N=C1\C(=O)N(CCn2cc(CN3CCN(c4c(F)cc5c(=O)c(C(=O)O)cn(C6CC6)c5c4OC)CC3C)nn2)c2ccc(C)cc21` (centres undefined), for which the MIC90 in series [1] is 1.56 µg/mL (≈ 2.32 µM). Also, in series [2], the half-maximal cytotoxic concentration (CC50) at 72 h came out at 31.2 µg/mL (≈ 46.4 µM).
`COc1c(N2CCN(Cc3cn(CCN4C(=O)C(=O)c5cc(F)ccc54)nn3)C(C)C2)c(F)cc2c(=O)c(C(=O)O)cn(C3CC3)c12` (centres undefined): the MIC90 in series [1] is 0.78 µg/mL (≈ 1.2 µM). Moreover, the 50% cytotoxic concentration (CC50) at 72 h in series [2] came to 125 µg/mL (≈ 193 µM).
On to `COc1c(N2CCN(Cc3cn(CCN4C(=O)/C(=N\O)c5cc(C)ccc54)nn3)C(C)C2)c(F)cc2c(=O)c(C(=O)O)cn(C3CC3)c12` (centres undefined), for which, in series [1], the MIC90 is 6.25 µg/mL (≈ 9.49 µM). Further, the CC50 at 72 h in series [2] was determined as 62.5 µg/mL (≈ 94.9 µM).
`CO/N=C1\C(=O)N(CCn2cc(CN3CCN(c4c(F)cc5c(=O)c(C(=O)O)cn(C6CC6)c5c4OC)CC3C)nn2)c2ccccc21` (centres undefined): the MIC90 in series [1] stood at 0.78 µg/mL (≈ 1.18 µM). The cytotoxic concentration (CC50) at 72 h in series [2] is 62.5 µg/mL (≈ 94.9 µM).
In series [1], `COc1c(N2CCN(Cc3cn(CCN4C(=O)C(=O)c5ccccc54)nn3)C(C)C2)c(F)cc2c(=O)c(C(=O)O)cn(C3CC3)c12` (centres undefined) registered an MIC90 of 1.56 µg/mL (≈ 2.48 µM). Moreover, the cytotoxic concentration (CC50) at 72 h in series [2] turned out to be 125 µg/mL (≈ 199 µM).
`COc1c(N2CCN(Cc3cn(CCN4C(=O)/C(=N\O)c5ccccc54)nn3)C(C)C2)c(F)cc2c(=O)c(C(=O)O)cn(C3CC3)c12` (centres undefined): the MIC90 in series [1] was 3.12 µg/mL (≈ 4.84 µM). Also, the CC50 at 72 h in series [2] came to 250 µg/mL (≈ 388 µM).
Consider `COc1c(N2CCN(Cc3cn(CCN4C(=O)C(=O)c5cc(C)ccc54)nn3)C(C)C2)c(F)cc2c(=O)c(C(=O)O)cn(C3CC3)c12` (centres undefined), for which, in series [1], the MIC90 amounted to 1.56 µg/mL (≈ 2.42 µM). For the same compound, in series [2], the CC50 at 72 h came to 250 µg/mL (≈ 388 µM).
As for `CO[C@H]1/C=C/O[C@@]2(C)Oc3c(C)c(O)c4c(O)c(c(/C=N/N5CCN(C)CC5)c(O)c4c3C2=O)NC(=O)/C(C)=C\C=C\[C@H](C)[C@H](O)[C@@H](C)[C@@H](O)[C@@H](C)[C@H](OC(C)=O)[C@@H]1C` [RIFAMPIN], the MIC90 in series [1] stood at 0.39 µg/mL (≈ 0.474 µM).
Consider `CO/N=C1\C(=O)N(CCn2cc(CN3CCN(c4c(F)cc5c(=O)c(C(=O)O)cn(C6CC6)c5c4OC)CC3C)nn2)c2ccc(F)cc21` (centres undefined), for which the MIC90 in series [1] was determined as 0.2 µg/mL (≈ 0.296 µM). Further, the half-maximal cytotoxic concentration (CC50) at 72 h in series [2] came to 7.8 µg/mL (≈ 11.5 µM).
The compound `COc1c(N2CCN(Cc3cn(CCN4C(=O)C(=O)c5cc(Cl)ccc54)nn3)C(C)C2)c(F)cc2c(=O)c(C(=O)O)cn(C3CC3)c12` (centres undefined) gave an MIC90 in series [1] of 0.39 µg/mL (≈ 0.587 µM). In addition, the CC50 at 72 h in series [2] worked out at 62.5 µg/mL (≈ 94.1 µM).
For `NNC(=O)c1ccncc1` [ISONIAZID], the MIC90 in series [1] was determined as 0.05 µg/mL (≈ 0.365 µM).
For `CO/N=C1\C(=O)N(CCn2cc(CN3CCN(c4c(F)cc5c(=O)c(C(=O)O)cn(C6CC6)c5c4OC)CC3C)nn2)c2ccc(Cl)cc21` (centres undefined), the MIC90 in series [1] stood at 0.1 µg/mL (≈ 0.144 µM). The Ratio in series [3] and in series [4] was 4 - 8 each time. Moreover, the cytotoxic concentration (CC50) at 72 h in series [2] was 7.8 µg/mL (≈ 11.3 µM).
In series [1], `COc1c(N2CCN(Cc3cn(CCN4C(=O)/C(=N\O)c5cc(F)ccc54)nn3)C(C)C2)c(F)cc2c(=O)c(C(=O)O)cn(C3CC3)c12` (centres undefined) gave an MIC90 of 1.56 µg/mL (≈ 2.35 µM). For the same compound, the CC50 at 72 h in series [2] turned out to be 7.8 µg/mL (≈ 11.8 µM).
